Source: ChEMBL document CHEMBL4689842, “EUbOPEN Chemogenomics Library wave 1” (2021)

Test system: Fibroblast
Assay: Multiplex assay against human fibroblast
Type: toxicity, cell-based
Outline: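 Phenotypes for tubulin, mitochondrial mass and membrane permeability are expressed as per cents of healthy-nucleus cells. Cells were stained live at seeding with Hoechst33342, BioTracker Green Microtubule Cytoskeleton Dye, MitoTracker Red and Annexin V Alexa Fluor 680, then imaged after compound addition on a CQ1 microscope at 37°C and 5% CO2. Machine-learning gating in CellPathfinder separated Hoechst high-intensity objects from normal cells, divided normal cells by nuclear state (healthy, pyknosed, fragmented) and divided pyknosed cells into mitotic or apoptotic.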

[1] = 12 h, 1 µM, compound concentration 1 uM, replicate 1
[2] = 12 h, 1 µM, compound concentration 1 uM, replicate 2
[3] = 12 h, 10 µM, compound concentration 10 uM, replicate 1
[4] = 12 h, 10 µM, compound concentration 10 uM, replicate 2
[5] = 24 h, 1 µM, compound concentration 1 uM, replicate 1
[6] = 24 h, 1 µM, compound concentration 1 uM, replicate 2
[7] = 24 h, 10 µM, compound concentration 10 uM, replicate 1
[8] = 24 h, 10 µM, compound concentration 10 uM, replicate 2

CCn1cc(-c2ccnc3[nH]c(-c4cccc(CN(C)C)c4)cc23)c(-c2ccc(NC(=O)N(C)C)cc2)n1 [GSK-1070916]
Population Apoptotic (%) [1]: 80%
Population Fragmented Nuclei (%) [1]: 33%
Population Healthy Nuclei (%) [1]: 51%
Population Hoechst High Intensity Objects (%) [1]: 13%
Population Membrane Permeable-Phenotype (%) [1]: 4%
Population Mitochondria Different-Phenotype (%) [1]: 0%
Population Mitotic Cells (%) [1]: 19%
Population Normal (%) [1]: 86%
Population Pyknosed Nuclei (%) [1]: 14%
Population Tubulin-Different-Phenotype (%) [1]: 5%
Total Cell Count [1]: 205
Population Apoptotic (%) [2]: 25%
Population Fragmented Nuclei (%) [2]: 56%
Population Healthy Nuclei (%) [2]: 34%
Population Hoechst High Intensity Objects (%) [2]: 46%
Population Membrane Permeable-Phenotype (%) [2]: 26%
Population Mitochondria Different-Phenotype (%) [2]: 6%
Population Mitotic Cells (%) [2]: 75%
Population Normal (%) [2]: 53%
Population Pyknosed Nuclei (%) [2]: 9%
Population Tubulin-Different-Phenotype (%) [2]: 13%
Total Cell Count [2]: 83
Population Apoptotic (%) [3]: 60%
Population Fragmented Nuclei (%) [3]: 23%
Population Healthy Nuclei (%) [3]: 56%
Population Hoechst High Intensity Objects (%) [3]: 44%
Population Membrane Permeable-Phenotype (%) [3]: 5%
Population Mitochondria Different-Phenotype (%) [3]: 2%
Population Mitotic Cells (%) [3]: 39%
Population Normal (%) [3]: 55%
Population Pyknosed Nuclei (%) [3]: 19%
Population Tubulin-Different-Phenotype (%) [3]: 27%
Total Cell Count [3]: 473
Population Apoptotic (%) [4]: 33%
Population Fragmented Nuclei (%) [4]: 54%
Population Healthy Nuclei (%) [4]: 35%
Population Hoechst High Intensity Objects (%) [4]: 49%
Population Membrane Permeable-Phenotype (%) [4]: 4%
Population Mitochondria Different-Phenotype (%) [4]: 13%
Population Mitotic Cells (%) [4]: 66%
Population Normal (%) [4]: 50%
Population Pyknosed Nuclei (%) [4]: 9%
Population Tubulin-Different-Phenotype (%) [4]: 52%
Total Cell Count [4]: 127
Population Apoptotic (%) [5]: 70%
Population Fragmented Nuclei (%) [5]: 32%
Population Healthy Nuclei (%) [5]: 56%
Population Hoechst High Intensity Objects (%) [5]: 19%
Population Membrane Permeable-Phenotype (%) [5]: 3%
Population Mitochondria Different-Phenotype (%) [5]: 1%
Population Mitotic Cells (%) [5]: 30%
Population Normal (%) [5]: 80%
Population Tubulin-Different-Phenotype (%) [5]: 5%
Total Cell Count [5]: 222
Population Apoptotic (%) [6]: 66%
Population Fragmented Nuclei (%) [6]: 62%
Population Healthy Nuclei (%) [6]: 26%
Population Hoechst High Intensity Objects (%) [6]: 23%
Population Membrane Permeable-Phenotype (%) [6]: 21%
Population Mitochondria Different-Phenotype (%) [6]: 14%
Population Mitotic Cells (%) [6]: 33%
Population Normal (%) [6]: 76%
Population Pyknosed Nuclei (%) [6]: 11%
Population Tubulin-Different-Phenotype (%) [6]: 21%
Total Cell Count [6]: 69
Population Apoptotic (%) [7]: 49%
Population Fragmented Nuclei (%) [7]: 24%
Population Healthy Nuclei (%) [7]: 51%
Population Hoechst High Intensity Objects (%) [7]: 50%
Population Membrane Permeable-Phenotype (%) [7]: 0%
Population Mitochondria Different-Phenotype (%) [7]: 10%
Population Mitotic Cells (%) [7]: 50%
Population Normal (%) [7]: 50%
Population Pyknosed Nuclei (%) [7]: 24%
Population Tubulin-Different-Phenotype (%) [7]: 31%
Total Cell Count [7]: 430
Population Apoptotic (%) [8]: 20%
Population Fragmented Nuclei (%) [8]: 45%
Population Healthy Nuclei (%) [8]: 40%
Population Hoechst High Intensity Objects (%) [8]: 44%
Population Membrane Permeable-Phenotype (%) [8]: 3%
Population Mitochondria Different-Phenotype (%) [8]: 20%
Population Mitotic Cells (%) [8]: 80%
Population Normal (%) [8]: 55%
Population Pyknosed Nuclei (%) [8]: 14%
Population Tubulin-Different-Phenotype (%) [8]: 51%
Total Cell Count [8]: 129

COC(=N)c1nc2ccc3ncnc(Nc4ccc(OC)cc4F)c3c2s1
Population Apoptotic (%) [1]: 55%
Population Fragmented Nuclei (%) [1]: 30%
Population Healthy Nuclei (%) [1]: 60%
Population Hoechst High Intensity Objects (%) [1]: 17%
Population Membrane Permeable-Phenotype (%) [1]: 3%
Population Mitochondria Different-Phenotype (%) [1]: 3%
Population Mitotic Cells (%) [1]: 44%
Population Normal (%) [1]: 82%
Population Pyknosed Nuclei (%) [1]: 9%
Population Tubulin-Different-Phenotype (%) [1]: 1%
Total Cell Count [1]: 119
Population Apoptotic (%) [2]: 28%
Population Fragmented Nuclei (%) [2]: 50%
Population Healthy Nuclei (%) [2]: 34%
Population Hoechst High Intensity Objects (%) [2]: 33%
Population Membrane Permeable-Phenotype (%) [2]: 6%
Population Mitochondria Different-Phenotype (%) [2]: 6%
Population Mitotic Cells (%) [2]: 71%
Population Normal (%) [2]: 66%
Population Pyknosed Nuclei (%) [2]: 15%
Population Tubulin-Different-Phenotype (%) [2]: 6%
Total Cell Count [2]: 69
Population Apoptotic (%) [3]: 76%
Population Fragmented Nuclei (%) [3]: 20%
Population Healthy Nuclei (%) [3]: 60%
Population Hoechst High Intensity Objects (%) [3]: 11%
Population Membrane Permeable-Phenotype (%) [3]: 7%
Population Mitochondria Different-Phenotype (%) [3]: 0%
Population Mitotic Cells (%) [3]: 23%
Population Normal (%) [3]: 88%
Population Pyknosed Nuclei (%) [3]: 18%
Population Tubulin-Different-Phenotype (%) [3]: 1%
Total Cell Count [3]: 238
Population Apoptotic (%) [4]: 100%
Population Fragmented Nuclei (%) [4]: 57%
Population Healthy Nuclei (%) [4]: 35%
Population Hoechst High Intensity Objects (%) [4]: 30%
Population Membrane Permeable-Phenotype (%) [4]: 5%
Population Mitochondria Different-Phenotype (%) [4]: 5%
Population Mitotic Cells (%) [4]: 0%
Population Normal (%) [4]: 69%
Population Pyknosed Nuclei (%) [4]: 7%
Population Tubulin-Different-Phenotype (%) [4]: 5%
Total Cell Count [4]: 82
Population Apoptotic (%) [5]: 77%
Population Fragmented Nuclei (%) [5]: 41%
Population Healthy Nuclei (%) [5]: 50%
Population Hoechst High Intensity Objects (%) [5]: 19%
Population Membrane Permeable-Phenotype (%) [5]: 8%
Population Mitochondria Different-Phenotype (%) [5]: 6%
Population Mitotic Cells (%) [5]: 22%
Population Normal (%) [5]: 80%
Population Pyknosed Nuclei (%) [5]: 7%
Population Tubulin-Different-Phenotype (%) [5]: 1%
Total Cell Count [5]: 146
Population Apoptotic (%) [6]: 42%
Population Fragmented Nuclei (%) [6]: 44%
Population Healthy Nuclei (%) [6]: 36%
Population Hoechst High Intensity Objects (%) [6]: 30%
Population Membrane Permeable-Phenotype (%) [6]: 7%
Population Mitochondria Different-Phenotype (%) [6]: 7%
Population Mitotic Cells (%) [6]: 57%
Population Normal (%) [6]: 69%
Population Pyknosed Nuclei (%) [6]: 18%
Population Tubulin-Different-Phenotype (%) [6]: 14%
Total Cell Count [6]: 55
Population Apoptotic (%) [7]: 65%
Population Fragmented Nuclei (%) [7]: 20%
Population Healthy Nuclei (%) [7]: 62%
Population Hoechst High Intensity Objects (%) [7]: 13%
Population Membrane Permeable-Phenotype (%) [7]: 5%
Population Mitochondria Different-Phenotype (%) [7]: 2%
Population Mitotic Cells (%) [7]: 34%
Population Normal (%) [7]: 86%
Population Pyknosed Nuclei (%) [7]: 17%
Population Tubulin-Different-Phenotype (%) [7]: 1%
Total Cell Count [7]: 246
Population Apoptotic (%) [8]: 50%
Population Fragmented Nuclei (%) [8]: 54%
Population Healthy Nuclei (%) [8]: 37%
Population Hoechst High Intensity Objects (%) [8]: 30%
Population Membrane Permeable-Phenotype (%) [8]: 10%
Population Mitochondria Different-Phenotype (%) [8]: 5%
Population Mitotic Cells (%) [8]: 50%
Population Normal (%) [8]: 69%
Population Pyknosed Nuclei (%) [8]: 7%
Population Tubulin-Different-Phenotype (%) [8]: 10%
Total Cell Count [8]: 73
